From ChEMBL document CHEMBL1154342, “Scaffold-based design and synthesis of potent N-type calcium channel blockers” (Bioorg Med Chem Lett, 2009)
One block for each molecule: values may come before it. Activity calls are given as the source filed them. No cut-off for these calls is given here.

Experiments:
[1] = Volume of distribution at steady state in rat at 2 mg/kg, iv; assay type: ADME, organism-based; design: dose 2 mg/kg, route intravenous; conditions: in vivo, read-out: Vdss
Method in brief: (§1)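 Rats given a single dose by vein (2 mg/kg) or by mouth (10 mg/kg). Plasma sampled, with AUC taken to 8 h and extrapolated to infinity. Cmax is the highest observed concentration, and Tmax is the time to it. Half-life, apparent volume of distribution, plasma clearance and oral bioavailability were also derived. Values are given as mean with standard error.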

[2] = Cmax in rat at 10 mg/kg, po; conditions: in vivo
[3] = Half life in rat at 2 mg/kg, iv; assay type: ADME, organism-based; design: dose 2 mg/kg, route intravenous; conditions: in vivo; method in brief: as §1
[4] = tested on: Rattus norvegicus; experiment: Analgesic activity against phse 2A portion of rat formalin-induced inflammatory pain model assessed as flinches at 25 mg/kg, ip; assay type: functional, organism-based; design: dose 25 mg/kg
Method in brief: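 Rat formalin inflammatory pain model with the phase IIA portion scored. Compounds were given intraperitoneally at 25 mg/kg, using 24–26 animals per group.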

[5] = Blocking of rat Voltage-dependent L-type calcium channel alpha1c/alpha2delta-1/beta1b activity expressed in HEK293 cells assessed as whole cell current by whole cell patch clamp assay; assay type: cell-based
Method in brief: (§2)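 HEK293 cells transiently transfected with rat channel subunits and recorded 24–72 h later. Whole-cell patch clamp used barium as the charge carrier. Currents were elicited from a holding potential of −100 mV to the peak of each channel's current–voltage relation. Each compound was tested on 3–5 cells per subtype.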

[6] = Displacement of radioligand from voltage-gated sodium channel at 10 uM
[7] = Half life in rat at 10 mg/kg, po; conditions: in vivo
[8] = AUC (0 to infinity) in rat at 10 mg/kg, po; conditions: plasma
[9] = species: Rattus norvegicus; experiment: Selectivity ratio of IC50 for rat Voltage-dependent L-type calcium channel to IC50 for rat N-type calcium channel; method in brief: as §2
[10] = Oral bioavailability in rat at 10 mg/kg, po; conditions: in vivo
[11] = biological target: Mu-type opioid receptor (Homo sapiens) (UniProt P35372); experiment: Displacement of radioligand from mu opioid receptor at 10 uM
Chain of Mu-type opioid receptor (Homo sapiens) (P35372 whole entry): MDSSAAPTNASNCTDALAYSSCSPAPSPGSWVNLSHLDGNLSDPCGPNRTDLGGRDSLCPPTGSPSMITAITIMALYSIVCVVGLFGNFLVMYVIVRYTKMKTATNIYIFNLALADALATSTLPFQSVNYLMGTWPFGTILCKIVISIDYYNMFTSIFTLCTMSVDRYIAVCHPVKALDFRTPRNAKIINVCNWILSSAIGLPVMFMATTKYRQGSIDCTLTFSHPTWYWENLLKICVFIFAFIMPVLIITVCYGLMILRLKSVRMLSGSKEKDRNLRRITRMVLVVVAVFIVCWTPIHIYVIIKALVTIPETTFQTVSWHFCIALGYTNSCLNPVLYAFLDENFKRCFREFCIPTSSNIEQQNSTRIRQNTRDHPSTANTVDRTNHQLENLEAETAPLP

[12] = Displacement of radioligand from Voltage-dependent L-type calcium channel at 10 uM
[13] = biological target: Voltage-dependent L-type calcium channel subunit beta-1/alpha-1B/alpha-2/delta-1 (Rattus norvegicus, UniProt Q02294); experiment: Blocking of rat N-type calcium channel alpha-1B/alpha-2-delta-1/beta-1b activity expressed in HEK293 cells assessed as whole cell current by whole cell patch clamp assay; assay type: cell-based
Chain of Voltage-dependent L-type calcium channel subunit beta-1/alpha-1B/alpha-2/delta-1 (Q02294 whole entry): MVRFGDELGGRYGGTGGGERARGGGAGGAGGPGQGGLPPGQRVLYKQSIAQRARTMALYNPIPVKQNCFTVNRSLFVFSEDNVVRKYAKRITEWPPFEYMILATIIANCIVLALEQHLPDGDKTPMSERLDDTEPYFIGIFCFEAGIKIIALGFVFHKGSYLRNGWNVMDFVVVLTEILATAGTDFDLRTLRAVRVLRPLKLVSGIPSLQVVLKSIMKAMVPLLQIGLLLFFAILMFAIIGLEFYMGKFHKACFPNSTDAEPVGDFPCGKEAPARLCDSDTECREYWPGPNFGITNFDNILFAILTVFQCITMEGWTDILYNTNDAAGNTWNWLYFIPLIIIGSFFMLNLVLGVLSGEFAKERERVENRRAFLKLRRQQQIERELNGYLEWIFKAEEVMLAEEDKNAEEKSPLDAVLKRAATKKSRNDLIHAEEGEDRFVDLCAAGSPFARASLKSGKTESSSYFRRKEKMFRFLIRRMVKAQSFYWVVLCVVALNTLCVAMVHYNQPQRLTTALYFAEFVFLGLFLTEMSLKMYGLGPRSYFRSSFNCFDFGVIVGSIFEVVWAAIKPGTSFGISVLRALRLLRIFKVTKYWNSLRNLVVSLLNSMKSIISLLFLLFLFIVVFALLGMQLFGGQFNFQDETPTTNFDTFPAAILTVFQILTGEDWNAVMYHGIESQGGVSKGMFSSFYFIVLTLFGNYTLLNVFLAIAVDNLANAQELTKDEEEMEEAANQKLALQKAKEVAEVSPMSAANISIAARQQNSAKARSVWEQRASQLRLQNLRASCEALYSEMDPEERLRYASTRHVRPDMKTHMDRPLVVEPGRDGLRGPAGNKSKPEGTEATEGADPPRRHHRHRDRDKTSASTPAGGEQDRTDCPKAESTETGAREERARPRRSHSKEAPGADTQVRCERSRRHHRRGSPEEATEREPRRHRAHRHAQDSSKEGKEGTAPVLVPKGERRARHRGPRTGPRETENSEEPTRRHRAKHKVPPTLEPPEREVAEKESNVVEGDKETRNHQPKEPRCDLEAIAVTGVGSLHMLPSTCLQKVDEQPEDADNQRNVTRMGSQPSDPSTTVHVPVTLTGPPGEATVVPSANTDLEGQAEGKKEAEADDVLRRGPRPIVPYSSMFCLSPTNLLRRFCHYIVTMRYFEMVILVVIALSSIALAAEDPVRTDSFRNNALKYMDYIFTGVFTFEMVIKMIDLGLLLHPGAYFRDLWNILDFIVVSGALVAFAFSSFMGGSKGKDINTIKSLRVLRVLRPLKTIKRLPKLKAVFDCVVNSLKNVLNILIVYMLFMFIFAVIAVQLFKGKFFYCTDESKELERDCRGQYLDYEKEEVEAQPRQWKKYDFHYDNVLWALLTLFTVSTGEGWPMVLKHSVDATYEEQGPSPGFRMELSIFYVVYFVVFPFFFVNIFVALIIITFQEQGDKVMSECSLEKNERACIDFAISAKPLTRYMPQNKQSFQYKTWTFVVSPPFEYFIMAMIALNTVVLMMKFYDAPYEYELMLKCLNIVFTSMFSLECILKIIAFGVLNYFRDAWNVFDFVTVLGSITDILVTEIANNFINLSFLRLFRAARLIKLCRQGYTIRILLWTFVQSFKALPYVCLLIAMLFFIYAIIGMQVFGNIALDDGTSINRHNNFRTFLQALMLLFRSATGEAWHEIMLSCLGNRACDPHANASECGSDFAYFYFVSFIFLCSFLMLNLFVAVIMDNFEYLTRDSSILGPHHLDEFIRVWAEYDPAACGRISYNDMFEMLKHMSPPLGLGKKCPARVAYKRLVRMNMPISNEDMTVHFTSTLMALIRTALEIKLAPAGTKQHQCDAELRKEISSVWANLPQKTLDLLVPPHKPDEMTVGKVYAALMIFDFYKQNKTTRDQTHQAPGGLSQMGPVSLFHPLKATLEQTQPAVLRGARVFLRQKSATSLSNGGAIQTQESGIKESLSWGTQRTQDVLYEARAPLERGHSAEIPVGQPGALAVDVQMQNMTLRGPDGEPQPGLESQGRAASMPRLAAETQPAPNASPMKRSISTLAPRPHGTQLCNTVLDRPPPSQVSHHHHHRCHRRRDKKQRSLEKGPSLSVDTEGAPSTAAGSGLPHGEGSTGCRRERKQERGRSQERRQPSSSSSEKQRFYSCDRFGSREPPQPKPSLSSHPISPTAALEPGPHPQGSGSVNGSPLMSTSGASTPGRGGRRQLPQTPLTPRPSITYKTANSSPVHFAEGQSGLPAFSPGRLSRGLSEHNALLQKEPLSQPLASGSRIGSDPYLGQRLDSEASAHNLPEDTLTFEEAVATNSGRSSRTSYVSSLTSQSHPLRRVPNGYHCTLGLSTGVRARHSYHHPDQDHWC
Chain of Voltage-dependent L-type calcium channel subunit beta-1/alpha-1B/alpha-2/delta-1 (P54283 whole entry partner): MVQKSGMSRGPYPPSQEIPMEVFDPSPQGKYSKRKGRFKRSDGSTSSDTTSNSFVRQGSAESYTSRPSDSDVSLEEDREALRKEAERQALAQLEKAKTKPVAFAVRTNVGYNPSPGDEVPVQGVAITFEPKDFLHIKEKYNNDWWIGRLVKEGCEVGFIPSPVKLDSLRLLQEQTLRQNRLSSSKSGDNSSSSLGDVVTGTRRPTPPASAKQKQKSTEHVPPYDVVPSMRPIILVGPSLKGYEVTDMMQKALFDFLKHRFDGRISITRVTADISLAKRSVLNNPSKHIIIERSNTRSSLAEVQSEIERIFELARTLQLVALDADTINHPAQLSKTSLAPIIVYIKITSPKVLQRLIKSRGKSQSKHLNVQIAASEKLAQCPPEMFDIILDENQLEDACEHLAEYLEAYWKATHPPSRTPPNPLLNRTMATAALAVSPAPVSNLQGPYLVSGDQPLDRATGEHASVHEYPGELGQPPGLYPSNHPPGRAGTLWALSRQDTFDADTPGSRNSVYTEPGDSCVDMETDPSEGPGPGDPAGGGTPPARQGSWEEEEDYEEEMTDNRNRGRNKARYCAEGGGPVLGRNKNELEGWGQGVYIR
Chain of Voltage-dependent L-type calcium channel subunit beta-1/alpha-1B/alpha-2/delta-1 (P54290 25-944 partner limits assumed): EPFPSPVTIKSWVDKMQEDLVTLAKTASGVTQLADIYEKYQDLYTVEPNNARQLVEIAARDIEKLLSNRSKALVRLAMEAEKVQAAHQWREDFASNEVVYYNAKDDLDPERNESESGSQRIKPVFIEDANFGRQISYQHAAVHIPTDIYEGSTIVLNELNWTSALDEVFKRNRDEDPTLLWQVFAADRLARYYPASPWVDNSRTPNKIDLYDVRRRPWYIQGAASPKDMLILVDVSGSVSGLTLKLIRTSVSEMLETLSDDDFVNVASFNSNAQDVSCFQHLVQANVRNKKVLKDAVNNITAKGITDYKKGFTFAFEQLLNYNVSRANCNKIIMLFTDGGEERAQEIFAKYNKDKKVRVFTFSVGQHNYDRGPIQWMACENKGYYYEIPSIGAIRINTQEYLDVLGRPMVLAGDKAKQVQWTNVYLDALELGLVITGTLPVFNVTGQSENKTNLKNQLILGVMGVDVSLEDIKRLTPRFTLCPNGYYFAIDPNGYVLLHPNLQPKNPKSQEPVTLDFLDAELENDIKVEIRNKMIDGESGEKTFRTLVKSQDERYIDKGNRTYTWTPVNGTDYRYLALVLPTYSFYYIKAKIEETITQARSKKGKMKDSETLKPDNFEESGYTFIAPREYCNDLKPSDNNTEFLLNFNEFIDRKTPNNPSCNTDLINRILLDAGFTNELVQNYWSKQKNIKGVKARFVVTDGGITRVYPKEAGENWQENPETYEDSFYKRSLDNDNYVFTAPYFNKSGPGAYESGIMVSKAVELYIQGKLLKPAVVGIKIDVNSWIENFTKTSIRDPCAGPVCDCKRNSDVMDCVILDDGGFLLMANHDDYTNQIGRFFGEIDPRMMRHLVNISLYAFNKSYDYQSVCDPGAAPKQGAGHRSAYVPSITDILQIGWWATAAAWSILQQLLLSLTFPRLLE
Chain of Voltage-dependent L-type calcium channel subunit beta-1/alpha-1B/alpha-2/delta-1 (P54290 945-1091 partner limits assumed): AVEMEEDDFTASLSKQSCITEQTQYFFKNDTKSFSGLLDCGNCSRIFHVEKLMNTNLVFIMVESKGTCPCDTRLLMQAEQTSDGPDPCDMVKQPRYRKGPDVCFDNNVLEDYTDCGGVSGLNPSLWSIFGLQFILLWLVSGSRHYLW
Method in brief: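 HEK293 cells transiently transfected with rat channel subunits, recorded 24–72 h post-transfection. Whole-cell patch clamp with barium as charge carrier; currents elicited from a holding potential of −100 mV to the peak of the current–voltage relation. Each compound tested on 3–5 cells; IC50 estimated.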

[14] = tested on: Rattus norvegicus; experiment: Apparent oral clearance in rat at 10 mg/kg, po; conditions: in vivo
[15] = AUC (0 to 8 hrs) in rat at 2 mg/kg, iv; assay type: ADME, organism-based; design: time < 8 hr, dose 2 mg/kg, route intravenous; conditions: plasma; method in brief: as §1
[16] = AUC (0 to infinity) in rat at 2 mg/kg, iv; assay type: ADME, organism-based; design: time infinity, dose 2 mg/kg, route intravenous; conditions: plasma; method in brief: as §1
[17] = AUC (0 to 8 hrs) in rat at 10 mg/kg, po; conditions: plasma
[18] = Cmax in rat at 2 mg/kg, iv; assay type: ADME, organism-based; design: dose 2 mg/kg, route intravenous; conditions: in vivo; method in brief: as §1
[19] = biological target: Voltage-gated inwardly rectifying potassium channel KCNH2 (Homo sapiens, UniProt Q12809); experiment: Inhibition of human ERG current
Method in brief: (§3)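 Whole-cell patch clamp of HEK cells stably expressing hERG, measuring peak tail currents. A single 1 µM application was used for the screen. The concentration–response used 0.1, 1, 3 and 10 µM against a 0.1% DMSO control, with n = 4 per concentration.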

[20] = biological target: Cannabinoid receptor 1 (Homo sapiens) (UniProt P21554); experiment: Displacement of radioligand from cannabinoid CB1 receptor at 10 uM
Chain of Cannabinoid receptor 1 (Homo sapiens) (P21554 whole entry): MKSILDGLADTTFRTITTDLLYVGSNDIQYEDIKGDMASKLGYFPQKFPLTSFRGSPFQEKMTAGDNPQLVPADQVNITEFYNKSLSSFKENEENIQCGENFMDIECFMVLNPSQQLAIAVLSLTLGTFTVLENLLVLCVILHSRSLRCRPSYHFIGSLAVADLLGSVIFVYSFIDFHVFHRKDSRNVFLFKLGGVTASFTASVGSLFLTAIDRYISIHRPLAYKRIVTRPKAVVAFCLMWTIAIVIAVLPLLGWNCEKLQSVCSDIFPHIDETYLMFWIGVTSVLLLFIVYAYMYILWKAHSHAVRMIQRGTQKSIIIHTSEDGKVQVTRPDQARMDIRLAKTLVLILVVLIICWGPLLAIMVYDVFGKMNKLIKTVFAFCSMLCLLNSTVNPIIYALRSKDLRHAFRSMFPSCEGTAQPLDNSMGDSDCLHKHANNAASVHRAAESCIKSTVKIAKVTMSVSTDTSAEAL

[21] = biological target: hERG (KCNH2) (Homo sapiens, UniProt Q12809); experiment: Inhibition of human ERG current at 1 uM; method in brief: as §3

SMILES: O=C(CC(c1ccccc1)c1ccccc1)N1CCN(C(c2ccccc2)c2ccccc2)CC1 [Z160]
Vd [1]: 5.79 L/kg | Cmax [2]: 235 ng/mL | half-life [3]: 3.3 h | Activity [4]: Active | IC50 ([5]; HEK293): 12200 nM | Activity [6]: Active | half-life [7]: 2.1 h | AUC(0-inf) [8]: 1140 ng·h/mL | Ratio IC50 [9]: 111 | bioavailability [10]: 30% | Activity [11]: Active | Activity [12]: Active | IC50 [13]: 110 nM | CL/F [14]: 164 mL/min/kg | AUC(0-t) at 8 h [15]: 715 ng·h/mL | AUC(0-inf) [16]: 761 ng·h/mL | AUC(0-t) at 8 h [17]: 999 ng·h/mL | Cmax [18]: 771 ng/mL | IC50 [19]: 7400 nM | Activity [20]: Active | inhibition at 1 µM [21]: 24.8%

SMILES: COc1ccc(/C=C/C(=O)N2CCN(C(=O)CCCCC(c3ccccc3)c3ccccc3)CC2)cc1
IC50 ([5]; HEK293): 250 nM | Ratio IC50 [9]: 2.8 | IC50 [13]: 90 nM

SMILES: O=C(CCCCC(c1ccccc1)c1ccccc1)N1CCN(C/C=C/c2ccccc2)CC1 (stereo in doubt; 5a) [listing 1 of 2 here]
IC50 ([5]; HEK293): 390 nM | IC50 [13]: 50 nM

SMILES: c1ccc(C(CCCCCN2CCN(C(c3ccccc3)c3ccccc3)CC2)c2ccccc2)cc1
IC50 [13]: 50000 nM

SMILES: Fc1ccc(C(c2ccc(F)cc2)N2CCN(C/C=C/c3ccccc3)CC2)cc1 [FLUNARIZINE]
IC50 ([5]; HEK293): 310 nM | Ratio IC50 [9]: 3.9 | IC50 [13]: 80 nM

SMILES: Nc1ccc(/C=C/C(=O)N2CCN(C(=O)CCCCC(c3ccccc3)c3ccccc3)CC2)cc1
IC50 ([5]; HEK293): 830 nM | Ratio IC50 [9]: 5.5 | IC50 [13]: 150 nM

IC50 [13]: > 50000 nM
SMILES: O=C(C(c1ccccc1)c1ccccc1)N1CCN(C(c2ccccc2)c2ccccc2)CC1

SMILES: O=C(CCCCC(c1ccc(F)cc1)c1ccc(F)cc1)N1CCN(C/C=C/c2ccccc2)CC1
IC50 ([5]; HEK293): 120 nM | Ratio IC50 [9]: 1.3 | IC50 [13]: 90 nM

SMILES: O=C(CCCCC(c1ccccc1)c1ccccc1)N1CCN(C(c2ccccc2)c2ccccc2)CC1
IC50 [13]: 50000 nM

SMILES: COc1cc(C(=O)N2CCN(C(=O)CCCCC(c3ccc(F)cc3)c3ccc(F)cc3)CC2)cc(OC)c1OC
IC50 [13]: 540 nM

SMILES: O=C(CCC(c1ccccc1)c1ccccc1)N1CCN(C(c2ccccc2)c2ccccc2)CC1
IC50 [13]: 23000 nM

IC50 ([5]; HEK293): 1840 nM | Ratio IC50 [9]: 12
SMILES: O=C(NC(c1ccccc1)c1ccccc1)N1CCN(C(c2ccccc2)c2ccccc2)CC1

IC50 [13]: > 50000 nM
SMILES: c1ccc(C(CN2CCN(C(c3ccccc3)c3ccccc3)CC2)c2ccccc2)cc1

SMILES: c1ccc(C(CCCN2CCN(C(c3ccccc3)c3ccccc3)CC2)c2ccccc2)cc1
IC50 [13]: 6000 nM

SMILES: O=C(CCCCC(c1ccccc1)c1ccccc1)N1CCN(C/C=C/c2cccc3c2OCO3)CC1
IC50 [13]: 190 nM

SMILES: O=C(CCCCC(c1ccccc1)c1ccccc1)N1CCN(C/C=C/c2ccccc2)CC1 (stereo in doubt; 5c) [listing 1 of 2 here]
Ratio IC50 [9]: 2.8

IC50 ([5]; HEK293): 150 nM | Ratio IC50 [9]: 1.7
SMILES: COc1ccc(CN2CCN(C(c3ccc(F)cc3)c3ccc(F)cc3)CC2)c(OC)c1OC [LOMERIZINE]

SMILES: c1ccc(C(CCCCN2CCN(C(c3ccccc3)c3ccccc3)CC2)c2ccccc2)cc1
IC50 [13]: 20000 nM

SMILES: COc1cc(CN2CCN(C(=O)CCCCC(c3ccc(F)cc3)c3ccc(F)cc3)CC2)cc(OC)c1OC
IC50 [13]: 190 nM

SMILES: COc1cc(C(=O)N2CCN(CCCCCC(c3ccc(F)cc3)c3ccc(F)cc3)CC2)cc(OC)c1OC
Vd [1]: 11.7 L/kg | Cmax [2]: 173 ng/mL | half-life [3]: 5 h | Activity [4]: Active | IC50 ([5]; HEK293): 2840 nM | half-life [7]: 4.5 h | AUC(0-inf) [8]: 1020 ng·h/mL | bioavailability [10]: 21% | IC50 [13]: 110 nM | CL/F [14]: 170 mL/min/kg | AUC(0-t) at 8 h [15]: 725 ng·h/mL | AUC(0-inf) [16]: 975 ng·h/mL | AUC(0-t) at 8 h [17]: 753 ng·h/mL | Cmax [18]: 462 ng/mL

SMILES: O=C(/C=C/c1cccc2c1OCO2)N1CCN(C(=O)CCCCC(c2ccccc2)c2ccccc2)CC1
IC50 ([5]; HEK293): 740 nM | Ratio IC50 [9]: 5.7 | IC50 [13]: 130 nM

SMILES: c1ccc(C(CCN2CCN(C(c3ccccc3)c3ccccc3)CC2)c2ccccc2)cc1
IC50 [13]: 5000 nM

SMILES: COc1ccc(/C=C/CN2CCN(C(=O)CCCCC(c3ccccc3)c3ccccc3)CC2)cc1
IC50 [13]: 190 nM

SMILES: O=C(CCCCC(c1ccccc1)c1ccccc1)N1CCN(C/C=C/c2ccccc2)CC1 (stereo in doubt; 5c) [listing 2 of 2 here]
IC50 ([5]; hek293): 330 nM | IC50 [13]: 120 nM

IC50 [13]: > 50000 nM
SMILES: O=C(CCCC(c1ccccc1)c1ccccc1)N1CCN(C(c2ccccc2)c2ccccc2)CC1

SMILES: O=C(CCCCC(c1ccccc1)c1ccccc1)N1CCN(C/C=C/c2ccccc2)CC1 (stereo in doubt; 5a) [listing 2 of 2 here]
Ratio IC50 [9]: 8
